The source made the active and inactive calls. The rule behind the calls is not given here.
Columns and labels:
HepG2 [1] = assay: Cytotoxicity against human HepG2 cells in normoxic condition after 48 hrs by MTT assay; type: functional, cell-based
Method in brief: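 HepG2 cells (passage 2 from frozen stock) in RPMI 1640 with 10% FBS, dosed during log-phase growth with drug or vehicle (0.1% DMSO). Normoxic incubation at 37 °C, 5% CO2 for 48 h, then MTT read-out. Duplicate plates split from the same stock cells.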

HepG2 [2] = assay: Cytotoxicity against human HepG2 cells in hypoxic condition after 48 hrs by MTT assay; type: functional, cell-based
Method in brief: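 HepG2 cells (passage 2, RPMI 1640 + 10% FBS) given drug or 0.1% DMSO vehicle in log phase. 22 h normoxia, then 2 h hypoxia (1% O2, 5% CO2, 94% N2, 37 °C) in a glove chamber checked by methylene blue indicator, then 24 h reoxygenation. MTT read at 48 h; parallel normoxic duplicate plate.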

HepG2 [3] = assay: Cytotoxicity against human HepG2 cells assessed as cell survival under normoxic condition at 10 uM […] by clonogenic assay relative to control; type: functional; settings: read-out: Survival
Method in brief: (§1)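 HepG2 in RPMI 1640 + 10% FBS, 3.5 × 10^3 cells/well, allowed 24 h growth at 37 °C. Vehicle (0.1% DMSO) or drug then applied, with 10 days incubation under normoxia (5% CO2, 37 °C). Fixed in 10% acetic acid, stained with crystal violet. Colonies >50 μm were counted visually in three random 1-mm × 1-mm grids, relative to controls; Mann–Whitney test.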

HepG2 [4] = assay: Cytotoxicity against human HepG2 cells assessed as cell survival under normoxic condition at 50 uM after 24 hrs by clonogenic assay relative to control; type: functional; settings: HepG2, 24 h, read-out: Survival; method in brief: as §1
HepG2 [5] = assay: Cytotoxicity against human HepG2 cells assessed as cell survival under hypoxic condition at 10 uM after 24 hrs by clonogenic assay; type: functional; settings: HepG2, 24 h, read-out: Survival
Method in brief: (§2)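 HepG2 in RPMI 1640 + 10% FBS, 3.5 × 10^3 cells/well, grown 24 h at 37 °C normoxic, then exposed to vehicle (0.1% DMSO) or drug. Hypoxia 1% O2/5% CO2/94% N2 at 37 °C for 5 h in glove chamber, then reoxygenated (5% CO2, 37 °C) for the rest of 10 days. Acetic acid fixation, crystal violet stain. Colonies >50 μm counted in three random 1-mm grids, expressed relative to controls; Mann–Whitney test.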

HepG2 [6] = assay: Cytotoxicity against human HepG2 cells assessed as assessed as cell survival under hypoxic condition at 50 uM after 24 hrs by clonogenic assay; type: functional; settings: HepG2, 24 h, read-out: Survival; method in brief: as §2
HepG2 [7] = assay: Down regulation of hypoxia inducible HIF1alpha gene expression in human HepG2 cells at 20 uM by RT-PCR; type: functional, cell-based
Method in brief: (§3)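 Total RNA extracted with TRIzol, then quantitative RT-PCR: 50 °C 2 min, 95 °C 10 min, 40 cycles of 95 °C 15 s / 60 °C 1 min, with melting curves. Ct normalized to GAPDH; treated-minus-control ΔCt converted by 2^ to relative expression.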

HepG2 [8] = assay: Down regulation of hypoxia inducible P21 gene expression in human HepG2 cells at 20 uM by RT-PCR; type: functional, cell-based; method in brief: as §3
HepG2 [9] = assay: Down regulation of hypoxia inducible VEGF gene expression in human HepG2 cells at 20 uM by RT-PCR; type: functional, cell-based; method in brief: as §3
HepG2 [10] = assay: Cytotoxicity against human HepG2 cells assessed as cell survival under normoxic condition at 25 uM after 24 hrs by clonogenic assay relative to control; type: functional; settings: HepG2, 24 h, read-out: Survival; method in brief: as §1
HepG2 [11] = assay: Cytotoxicity against human HepG2 cells assessed as cell survival under normoxic condition assessed as cell survival at 100 uM after 24 hrs by clonogenic assay relative to control; type: functional; settings: HepG2, 24 h, read-out: Survival; method in brief: as §1
HepG2 [12] = assay: Cytotoxicity against human HepG2 cells assessed as cell survival under hypoxic condition at 25 uM after 24 hrs by clonogenic assay relative to control; type: functional; settings: HepG2, 24 h, read-out: Survival; method in brief: as §2
HepG2 [13] = assay: Cytotoxicity against human HepG2 cells assessed as cell survival under hypoxic condition at 100 uM after 24 hrs by clonogenic assay relative to control; type: functional; settings: HepG2, 24 h, read-out: Survival; method in brief: as §2
HepG2 [14] = assay: Cytotoxicity against human HepG2 cells assessed as cell survival under hypoxic condition at 400 uM after 24 hrs by clonogenic assay relative to control; type: functional, cell-based; settings: in the assay text read “normoxic” for “hypoxic”
[15] = Homo sapiens, HepG2, 48 h, read-out: IC50

With `O=[N+]([O-])c1ccc2c(c1)N=C(c1ccc(Cl)cc1)CO2` the IC50 (HepG2 [1]; [15]) was 78 µM, the IC50 (HepG2 [2]; [15]) was 20 µM and the viability at 10 µM (HepG2 [3]) was 10%. For the same compound, the viability at 50 µM (HepG2 [4]) was -11%, the viability at 10 µM (HepG2 [5]) was -28% and the viability at 50 µM (HepG2 [6]) was -83%.

With `Cc1ccc2c(c1)N=C(c1ccc(F)cc1)CO2` the IC50 (HepG2 [1]; hepg2) was “Not Active” and the IC50 (HepG2 [2]; hepg2) was “Not Active”.

With `Cc1ccc(C2=Nc3cc(F)ccc3OC2)cc1` the IC50 (HepG2 [1]; hepg2) was “Not Active” and the IC50 (HepG2 [2]; [15]) was 100 µM.

In the case of `Clc1ccc(C2=Nc3ccc(Cl)cc3OC2)cc1`, the IC50 (HepG2 [1]; [15]) is reported as 88 µM and the IC50 (HepG2 [2]; [15]) is reported as 28 µM.

`Cc1ccc2c(c1)N=C(c1ccc(Cl)cc1)CO2` was tested, and the IC50 (HepG2 [2]; [15]) was 87 µM, the viability at 50 µM (HepG2 [4]) was 3% and the viability at 50 µM (HepG2 [6]) was -65%. The Activity (HepG2 [7]) was “Active”, the Activity (HepG2 [8]) was “Active” and the Activity (HepG2 [9]) was “Active”. The viability at 25 µM (HepG2 [10]) was 5%, the viability at 100 µM (HepG2 [11]) was 10% and the viability at 25 µM (HepG2 [12]) was -31%. The viability at 100 µM (HepG2 [13]) was -90% and the Activity (HepG2 [14]) was “Not toxic”.

Compound `Clc1ccc2c(c1)N=C(c1ccccc1)CO2` has an IC50 (HepG2 [1]; [15]) of 78 µM and an IC50 (HepG2 [2]; [15]) of 30 µM.

In the case of `c1ccc(C2=Nc3ccccc3OC2)cc1`, the IC50 (HepG2 [1]; [15]) is reported as 87 µM, the IC50 (HepG2 [2]; [15]) is reported as 10 µM and the viability at 10 µM (HepG2 [5]) is reported as -71%.

With `Cc1ccc(C2=Nc3ccc(Cl)cc3OC2)cc1` the IC50 (HepG2 [1]; hepg2) was “Not Active” and the IC50 (HepG2 [2]; [15]) was 10 µM.
